Reference: ChEMBL document CHEMBL2346604, “Synthesis of nordihydroguaiaretic acid derivatives and their bioactivities on S. pombe and K562 cell lines” (Eur J Med Chem, 2013)
≈ marks a conversion by molar mass, not a printed value.

Columns and labels:
K562 [1] = experiment: Inhibition of growth metabolism of human K562 cells assessed as growth rate constant at 6 mg/L at 37 degC by TAM air microcalorimetry; format: functional
In short: (§1)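 K562 cells in supplemented RPMI 1640 (10% FBS) seeded at 1×10⁶ cells/mL with compound at graded concentrations. Heat flow recorded in real time in an eight-channel isothermal microcalorimeter (TAM Air). Rate constant k derived from thermogenic growth curves. Inhibition ratio I = (k0 − kc)/k0 × 100% relative to untreated cells, and IC50 is the concentration at I = 50%. Mean ± S.D., n = 3.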

K562 [2] = experiment: Inhibition of growth metabolism of human K562 cells at 37 degC by TAM air microcalorimetry; format: functional, cell-based; in short: as §1
[3] = tested on: Schizosaccharomyces pombe; experiment: Inhibitive ratio of growth metabolism of Schizosaccharomyces pombe ACCC 20047 at 400 mg/L at 32 degC by TAM air microcalorimetry (reference value: 0%); format: functional
In short: (§2)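 Cells seeded at 1×10⁶ cells/mL with compound at a range of concentrations. Heat output recorded continuously in a TAM Air isothermal microcalorimeter. Growth rate constant k taken from power-time curves. I = (k0 − kc)/k0 × 100%, and IC50 is the concentration giving I = 50%. n = 3.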

[4] = tested on: Schizosaccharomyces pombe; experiment: Inhibitive ratio of growth metabolism of Schizosaccharomyces pombe ACCC 20047 at 320 mg/L at 32 degC by TAM air microcalorimetry (reference value: 0%); format: functional; in short: as §2
[5] = tested on: Schizosaccharomyces pombe; experiment: Inhibition of growth metabolism of Schizosaccharomyces pombe ACCC 20047 assessed as growth rate constant at 240 mg/L at 32 degC by TAM air microcalorimetry; format: functional; in short: as §2
[6] = tested on: Schizosaccharomyces pombe; experiment: Inhibition of growth metabolism of Schizosaccharomyces pombe ACCC 20047 assessed as growth rate constant at 40 mg/L at 32 degC by TAM air microcalorimetry; format: functional; in short: as §2
K562 [7] = experiment: Inhibitive ratio of growth metabolism of human K562 cells at 6 mg/L at 37 degC by TAM air microcalorimetry (reference value: 0%); format: functional; in short: as §1
[8] = tested on: Schizosaccharomyces pombe; experiment: Inhibitive ratio of growth metabolism of Schizosaccharomyces pombe ACCC 20047 at 20 mg/L at 32 degC by TAM air microcalorimetry (reference value: 0%); format: functional; in short: as §2
[9] = tested on: Schizosaccharomyces pombe; experiment: Inhibition of growth metabolism of Schizosaccharomyces pombe ACCC 20047 at 32 degC by TAM air microcalorimetry; format: functional, organism-based; in short: as §2
[10] = tested on: Schizosaccharomyces pombe; experiment: Inhibitive ratio of growth metabolism of Schizosaccharomyces pombe ACCC 20047 at 160 mg/L at 32 degC by TAM air microcalorimetry (reference value: 0%); format: functional; in short: as §2
[11] = tested on: Schizosaccharomyces pombe; experiment: Inhibitive ratio of growth metabolism of Schizosaccharomyces pombe ACCC 20047 at 80 mg/L at 32 degC by TAM air microcalorimetry (reference value: 0%); format: functional; in short: as §2
[12] = tested on: Schizosaccharomyces pombe; experiment: Inhibition of growth metabolism of Schizosaccharomyces pombe ACCC 20047 assessed as growth rate constant at 20 mg/L at 32 degC by TAM air microcalorimetry; format: functional; in short: as §2
K562 [13] = experiment: Inhibitive ratio of growth metabolism of human K562 cells at 11 mg/L at 37 degC by TAM air microcalorimetry (reference value: 0%); format: functional; in short: as §1
K562 [14] = experiment: Inhibition of growth metabolism of human K562 cells assessed as growth rate constant at 8 mg/L at 37 degC by TAM air microcalorimetry; format: functional; in short: as §1
K562 [15] = experiment: Inhibitive ratio of growth metabolism of human K562 cells at 4 mg/L at 37 degC by TAM air microcalorimetry (reference value: 0%); format: functional; in short: as §1
K562 [16] = experiment: Inhibition of growth metabolism of human K562 cells assessed as growth rate constant at 7 mg/L at 37 degC by TAM air microcalorimetry; format: functional; in short: as §1
[17] = tested on: Schizosaccharomyces pombe; experiment: Inhibitive ratio of growth metabolism of Schizosaccharomyces pombe ACCC 20047 at 240 mg/L at 32 degC by TAM air microcalorimetry (reference value: 0%); format: functional; in short: as §2
K562 [18] = experiment: Inhibitive ratio of growth metabolism of human K562 cells at 7 mg/L at 37 degC by TAM air microcalorimetry (reference value: 0%); format: functional; in short: as §1
K562 [19] = experiment: Inhibition of growth metabolism of human K562 cells assessed as growth rate constant at 9 mg/L at 37 degC by TAM air microcalorimetry; format: functional; in short: as §1
[20] = tested on: Schizosaccharomyces pombe; experiment: Inhibition of growth metabolism of Schizosaccharomyces pombe ACCC 20047 assessed as growth rate constant at 400 mg/L at 32 degC by TAM air microcalorimetry; format: functional; in short: as §2
[21] = tested on: Schizosaccharomyces pombe; experiment: Inhibition of growth metabolism of Schizosaccharomyces pombe ACCC 20047 assessed as growth rate constant at 160 mg/L at 32 degC by TAM air microcalorimetry; format: functional; in short: as §2
K562 [22] = experiment: Inhibition of growth metabolism of human K562 cells assessed as growth rate constant at 4 mg/L at 37 degC by TAM air microcalorimetry; format: functional; in short: as §1
K562 [23] = experiment: Inhibitive ratio of growth metabolism of human K562 cells at 9 mg/L at 37 degC by TAM air microcalorimetry (reference value: 0%); format: functional; in short: as §1
K562 [24] = experiment: Inhibition of growth metabolism of human K562 cells assessed as growth rate constant at 11 mg/L at 37 degC by TAM air microcalorimetry; format: functional; in short: as §1
K562 [25] = experiment: Inhibitive ratio of growth metabolism of human K562 cells at 8 mg/L at 37 degC by TAM air microcalorimetry (reference value: 0%); format: functional; in short: as §1
[26] = tested on: Schizosaccharomyces pombe; experiment: Inhibition of growth metabolism of Schizosaccharomyces pombe ACCC 20047 assessed as growth rate constant at 320 mg/L at 32 degC by TAM air microcalorimetry; format: functional; in short: as §2
[27] = tested on: Schizosaccharomyces pombe; experiment: Inhibitive ratio of growth metabolism of Schizosaccharomyces pombe ACCC 20047 at 40 mg/L at 32 degC by TAM air microcalorimetry (reference value: 0%); format: functional; in short: as §2
[28] = tested on: Schizosaccharomyces pombe; experiment: Inhibition of growth metabolism of Schizosaccharomyces pombe ACCC 20047 assessed as growth rate constant at 80 mg/L at 32 degC by TAM air microcalorimetry; format: functional; in short: as §2

**Q.** What does the source list for COc1ccc(C(=O)C(C)C(C)C(=O)c2ccc(OC)c(OC)c2)cc1OC (stereo not drawn)?
**A.** Activity (K562 [1]): 3.9703 ×10⁻⁴ /min; IC50 (K562 [2]): 8.57 mg/L (≈ 22.2 µM); inhibition at 400 µg/mL [3]: 83%; inhibition at 320 µg/mL [4]: 63.3%; Activity [5]: 0.00341 min⁻¹; Activity [6]: 0.00462 min⁻¹; inhibition at 6 µg/mL (K562 [7]): -0.78%; inhibition at 20 µg/mL [8]: -7.88%; IC50 [9]: 290 mg/L (≈ 750 µM); inhibition at 160 µg/mL [10]: 5.18%; inhibition at 80 µg/mL [11]: -3.6%; Activity [12]: 0.00479 min⁻¹; inhibition at 11 µg/mL (K562 [13]): 57.3%; Activity (K562 [14]): 2.2866 ×10⁻⁴ /min; inhibition at 4 µg/mL (K562 [15]): -13.9%; Activity (K562 [16]): 3.6261 ×10⁻⁴ /min; inhibition at 240 µg/mL [17]: 23.2%; inhibition at 7 µg/mL (K562 [18]): 7.96%; Activity (K562 [19]): 1.7435 ×10⁻⁴ /min; Activity [20]: 0.00075 min⁻¹; Activity [21]: 0.00421 min⁻¹; Activity (K562 [22]): 4.4893 ×10⁻⁴ /min; inhibition at 9 µg/mL (K562 [23]): 55.8%; Activity (K562 [24]): 1.681 ×10⁻⁴ /min; inhibition at 8 µg/mL (K562 [25]): 42%; Activity [26]: 0.00163 min⁻¹; inhibition at 40 µg/mL [27]: -4.05%; Activity [28]: 0.0046 min⁻¹
